# Results from ChEMBL document CHEMBL1139634, “Synthesis of substituted indole derivatives as a new class of antimalarial agents” (2005).
# Test system: Plasmodium falciparum
# Test: In vitro minimum inhibitory concentration against Plasmodium falciparum NF54 over 40 hours
# Format: functional
# Method in brief: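 Micro assay in 96-well format: compounds at 0.25–50 µg/mL, duplicate wells, incubated with parasitized cells at 37 °C in candle jar, 36–40 h. Giemsa-stained smears scored microscopically for ring-to-schizont maturation. MIC is the concentration fully blocking schizont maturation. Pyrimethamine reference.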
row,Compound,MIC [µg/mL]
1,COc1ccc(-c2cc(-c3c[nH]c4ccccc34)nc(N3CCOCC3)n2)cc1OC,50
2,COc1ccc(OC)c(-c2cc(-c3c[nH]c4ccccc34)nc(N3CCOCC3)n2)c1,50
3,COc1ccc(-c2cc(-c3c[nH]c4ccccc34)nc(N3CCOCC3)n2)cc1,50
4,c1ccc(-c2cc(-c3c[nH]c4ccccc34)nc(N3CCOCC3)n2)cc1,50
5,c1ccc(-c2cc(-c3c[nH]c4ccccc34)nc(N3CCCC3)n2)cc1,10
6,COc1ccc(-c2cc(-c3c[nH]c4ccccc34)nc(N3CCCCC3)n2)cc1OC,10
7,COc1ccc(OC)c(-c2cc(-c3c[nH]c4ccccc34)nc(N3CCCCC3)n2)c1,10
8,COc1ccc(-c2cc(-c3c[nH]c4ccccc34)nc(N3CCCCC3)n2)cc1,10
9,Cc1ccc(-c2cc(-c3c[nH]c4ccccc34)nc(N3CCOCC3)n2)cc1,50
10,Cc1ccc(-c2cc(-c3c[nH]c4ccccc34)nc(N3CCCC3)n2)cc1,10
11,Clc1ccc(-c2cc(-c3c[nH]c4ccccc34)nc(N3CCCC3)n2)cc1,10
12,c1ccc(-c2cc(-c3c[nH]c4ccccc34)nc(N3CCCCC3)n2)cc1,10
13,Clc1ccc(-c2cc(-c3c[nH]c4ccccc34)nc(N3CCOCC3)n2)cc1,50

# The remaining lines, values ahead:
row,MIC [µg/mL],Compound
1,10,Clc1ccc(-c2cc(-c3c[nH]c4ccccc34)nc(N3CCCCC3)n2)cc1
2,1,CN1CCN(c2nc(-c3ccc(Cl)cc3)cc(-c3c[nH]c4ccccc34)n2)CC1
3,10,COc1ccc(-c2cc(-c3c[nH]c4ccccc34)nc(N3CCCC3)n2)cc1OC
4,10,COc1ccc(OC)c(-c2cc(-c3c[nH]c4ccccc34)nc(N3CCCC3)n2)c1
5,1,COc1ccc(OC)c(-c2cc(-c3c[nH]c4ccccc34)nc(N3CCN(C)CC3)n2)c1
6,10,COc1ccc(-c2cc(-c3c[nH]c4ccccc34)nc(N3CCCC3)n2)cc1
7,1,COc1ccc(-c2cc(-c3c[nH]c4ccccc34)nc(N3CCN(C)CC3)n2)cc1OC
8,10,Cc1ccc(-c2cc(-c3c[nH]c4ccccc34)nc(N3CCCCC3)n2)cc1
9,1,CN1CCN(c2nc(-c3ccccc3)cc(-c3c[nH]c4ccccc34)n2)CC1
10,1,COc1ccc(-c2cc(-c3c[nH]c4ccccc34)nc(N3CCN(C)CC3)n2)cc1
11,10,CCc1nc(N)nc(N)c1-c1ccc(Cl)cc1 [PYRIMETHAMINE]
12,1,Cc1ccc(-c2cc(-c3c[nH]c4ccccc34)nc(N3CCN(C)CC3)n2)cc1
